From ChEMBL document CHEMBL4190227, “Syntheses, toxicities and anti-inflammation of H2S-donors based on non-steroidal anti-inflammatory drugs” (Eur J Med Chem, 2017)

Tests used:
[1] = (§1) Cytotoxicity against mouse RAW264.7 cells assessed as cell viability at 10 to 100 uM treated for 24 hrs in absence of LPS by MTT assay; assay type: cell-based; conditions: RAW264.7 cells, read-out: Activity
In short: (§2)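 Macrophages in high-glucose DMEM + 10% heat-inactivated FBS, 2 mM glutamine, 37 °C, 5% CO2; exposed 24 h to 10, 50, 100 μM with or without LPS 1 μg/mL; MTT added 4 h, formazan dissolved in DMSO, A570, expressed as % of control; four independent experiments.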

Danio rerio = species on record: Danio rerio; experiment: Toxicity in AB zebrafish embryo assessed as vitelline cyst at 0.5 uM measured at 96 hrs post fertilization by stereoscopic dissecting light microscopic analysis; assay type: organism-based; conditions: in vivo
In short: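 AB embryos exposed from 4 hpf through 96 hpf to compound or DMF vehicle (1:1000); malformations scored at 96 hpf under stereoscopic dissecting microscope; 100 embryos per group in three replicates; three independent experiments, mean ± SD.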

[2] = Drug degradation in phosphate buffer assessed as H2S release by measuring test compound half life at 40 uM measured every 5 mins in presence of TECP by UV-Vis spectrometry; assay type: physicochemical
In short: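 Sulfide release at 37.5 °C: donor (40 mM THF stock) added to pH 7.4 phosphate buffer with 1.0 mM TECP; aliquots taken every 5 min into methylene blue cocktail (zinc acetate, N,N-dimethyl-1,4-phenylenediamine, FeCl3 in HCl), A670 read 15 min later; H2S from Na2S calibration curve; concentration vs time curve; four independent experiments.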

[3] = molecular target: T1, Nitric oxide synthase, inducible (Mus musculus) (UniProt P29477); experiment: Inhibition of iNOS in mouse RAW264.7 cells assessed as reduction in LPS-induced NO production at 50 uM administered for 24 hrs post LPS induction by Griess method relative to control; assay type: cell-based
T1 sequence (whole entry): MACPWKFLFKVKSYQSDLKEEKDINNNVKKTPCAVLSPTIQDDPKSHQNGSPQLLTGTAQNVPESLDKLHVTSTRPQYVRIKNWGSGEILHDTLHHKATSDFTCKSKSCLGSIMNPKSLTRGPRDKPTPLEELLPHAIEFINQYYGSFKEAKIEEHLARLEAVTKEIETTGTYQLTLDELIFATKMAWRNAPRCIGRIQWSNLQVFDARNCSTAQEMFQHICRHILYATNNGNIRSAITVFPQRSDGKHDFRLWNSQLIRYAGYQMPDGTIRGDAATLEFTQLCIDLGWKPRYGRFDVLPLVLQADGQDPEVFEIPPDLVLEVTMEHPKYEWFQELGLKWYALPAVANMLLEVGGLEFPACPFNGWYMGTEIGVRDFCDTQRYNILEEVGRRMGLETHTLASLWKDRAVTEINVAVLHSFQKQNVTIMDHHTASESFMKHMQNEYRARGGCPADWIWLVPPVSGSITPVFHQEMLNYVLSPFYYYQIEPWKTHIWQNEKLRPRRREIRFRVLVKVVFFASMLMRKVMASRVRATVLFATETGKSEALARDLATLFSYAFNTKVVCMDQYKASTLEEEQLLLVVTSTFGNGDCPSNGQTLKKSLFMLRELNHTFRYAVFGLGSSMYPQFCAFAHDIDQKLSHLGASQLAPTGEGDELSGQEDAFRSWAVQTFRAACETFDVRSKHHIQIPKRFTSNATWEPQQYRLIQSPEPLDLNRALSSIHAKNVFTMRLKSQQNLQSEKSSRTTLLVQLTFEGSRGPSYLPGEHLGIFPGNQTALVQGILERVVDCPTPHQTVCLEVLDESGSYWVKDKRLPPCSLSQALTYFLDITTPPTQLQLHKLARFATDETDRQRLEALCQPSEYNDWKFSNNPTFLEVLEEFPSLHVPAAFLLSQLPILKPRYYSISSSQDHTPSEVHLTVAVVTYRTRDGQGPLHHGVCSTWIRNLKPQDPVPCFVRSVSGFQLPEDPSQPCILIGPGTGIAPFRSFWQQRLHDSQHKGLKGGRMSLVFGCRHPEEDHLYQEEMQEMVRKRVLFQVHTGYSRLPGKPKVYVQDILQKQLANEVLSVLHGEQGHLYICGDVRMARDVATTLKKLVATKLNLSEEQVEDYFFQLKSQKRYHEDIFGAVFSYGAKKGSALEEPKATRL
In short: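 RAW264.7 cells stimulated with LPS 1 μg/mL for 4 h, then compound (10, 50, 100 μM) for 24 h; culture medium reacted with Griess reagents I and II, absorbance 570 nm; nitrite from sodium nitrite standard curve (0–100 μM in medium); four independent experiments, mean ± SD.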

RAW264.7 = experiment: as §1; assay type: cell-based; conditions: raw264.7, 24 h, 100 µM; in short: as §2

Compound | viability at 24 h, up to 100 µM [1] [%] | Activity (Danio rerio) | half-life at 40 µM [2] [min] | inhibition [3] [%] | Activity (RAW264.7)
CC(C)Cc1ccc(C(C)C(=O)Oc2ccc(C(N)=S)cc2)cc1 (stereo not given) | 70 to 110 | Toxic | 20.1 |  | 
CC(=O)Nc1ccc(OC(=O)CCCCC2CCSS2)cc1 (stereo not given) |  |  |  | 60 | Non-Toxic
